Experimental data from PMC5768938 (World Journal of Gastroenterology, 2018).
Marks after values point to notes of the source that are not given here.

Experiments:
[1] = system: TGR5; settings: read-out: TGR5 EC50; in vitro; cited from earlier work
[2] = system: FXR; settings: read-out: FXR EC50; in vitro; cited from earlier work
[3] = system: ob/ob-NASH mice; test: Liver histology; assay type: in vivo; settings: 16 wk; for Collagen 1a1 (fibrosis) % fractional area, Before treatment / Galectin-3 (inflammation) % fractional area, Before treatment / Lipid (steatosis) % fractional area, Before treatment: baseline biopsy; for Collagen 1a1 (fibrosis) % fractional area, Before treatment / Galectin-3 (inflammation) % fractional area, Before treatment / Lipid (steatosis) % fractional area, Before treatment / Collagen 1a1 (fibrosis) % fractional area, After treatment / Galectin-3 (inflammation) % fractional area, After treatment / Lipid (steatosis) % fractional area, After treatment: mean ± SE
In short: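 Biopsy-confirmed ob/ob-NASH mice (AMLN diet; n = 11-12/group, stratified by Col1a1 fibrosis) were dosed orally with vehicle or test compound for 16 wk. Baseline biopsies and terminal left lateral lobe samples were fixed overnight in 4% PFA, paraffin-sectioned at 3 μm, and stained with HE, anti-Col1a1 and anti-galectin-3. Scoring was blinded. Immunoreactive area was expressed as % of parenchymal area after subtracting fat area from adjacent HE sections. Responders had ≥1-point change (χ2 test).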

[4] = system: FXR target genes; test: Hepatic and ileal FXR target gene expression by RNA sequencing, 14 d dosing; assay type: in vivo; settings: 1-30 mg/kg PO, 2 wk, lean C57Bl6 mice, RNAseq
In short: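 Lean chow-fed C57Bl6 mice received FXR-agonist test compounds at 1, 3, 10 or 30 mg/kg PO QD for 14 d. Liver and ileum transcriptomes were profiled by RNA sequencing using stranded mRNA libraries on a NextSeq 500. Prototypic FXR target genes were analysed by two-way ANOVA with Bonferroni post-hoc test against untreated (dose 0) animals.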

[5] = LC/MS/MS determination of compound levels in liver and ileum, 14 d dosing; assay type: in vivo; settings: 1-30 mg/kg PO, chow-fed C57Bl6 mice
In short: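 Chow-fed C57Bl6 mice were dosed PO QD with test compounds at 1-30 mg/kg for 14 d. Weighed liver and ileum were bead-homogenised in 7 volumes of 80/20 ACN/HBSS and centrifuged. Supernatant was dried under nitrogen and reconstituted in 60/40 methanol/10 mmol/L ammonium acetate with 25 nmol/L d5-GCA internal standard, then filtered. Analysis used UHPLC-high-resolution MS in negative ESI with a C18 column at 45 °C and matrix-matched quadratic (1/x) calibration.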

[6] = 10 mg/kg, subjects achieving > 1 points improvement in score from baseline

CC[C@H]1[C@@H](O)C2[C@@H]3CC[C@H]([C@H](C)CCOS(=O)(=O)O)[C@@]3(C)CC[C@@H]2[C@@]2(C)CC[C@@H](O)C[C@@H]12 (some centres unmarked) [INT-767]
EC50 [1]: […] | EC50 [2]: […]

CC[C@H]1[C@@H](O)[C@@H]2[C@H](CC[C@]3(C)[C@@H]([C@H](C)CCC(=O)O)CC[C@@H]23)[C@@]2(C)CC[C@@H](O)C[C@@H]12 [OCA, obeticholic acid]
Fibrosis stage: No improvement (number of mice) ([3]; 10 mg/kg): 10 | Fibrosis stage: With improvement (number of mice) ([3]; 10 mg/kg): 2 | NAS: No improvement (number of mice) ([3]; 10 mg/kg): 8 | NAS: With improvement (number of mice) ([3]; 10 mg/kg): 4 | Collagen 1a1 (fibrosis) % fractional area, Before treatment ([3]; 10 mg/kg): 0.9 ± 0.1 % fractional area | Galectin-3 (inflammation) % fractional area, Before treatment ([3]; 10 mg/kg): 5.5 ± 0.3 % fractional area | Lipid (steatosis) % fractional area, Before treatment ([3]; 10 mg/kg): 33.4 ± 0.8 % fractional area | Collagen 1a1 (fibrosis) % fractional area, After treatment ([3]; 10 mg/kg): 9.0 ± 0.6 ^a % fractional area | Galectin-3 (inflammation) % fractional area, After treatment ([3]; 10 mg/kg): 5.0 ± 0.2 ^a % fractional area | Lipid (steatosis) % fractional area, After treatment ([3]; 10 mg/kg): 31.8 ± 0.4 % fractional area | Fibrosis stage: % improving [3, 6]: 17% | NAS: % improving [3, 6]: 33% | Fibrosis stage: No improvement (number of mice) ([3]; 30 mg/kg): 7 | Fibrosis stage: With improvement (number of mice) ([3]; 30 mg/kg): 4 | NAS: No improvement (number of mice) ([3]; 30 mg/kg): 0 | NAS: With improvement (number of mice) ([3]; 30 mg/kg): 11 | Collagen 1a1 (fibrosis) % fractional area, Before treatment ([3]; 30 mg/kg): 1.2 ± 0.2 % fractional area | Galectin-3 (inflammation) % fractional area, Before treatment ([3]; 30 mg/kg): 5.5 ± 0.4 % fractional area | Lipid (steatosis) % fractional area, Before treatment ([3]; 30 mg/kg): 32.2 ± 1.1 % fractional area | Collagen 1a1 (fibrosis) % fractional area, After treatment ([3]; 30 mg/kg): 8.0 ± 0.7 ^a % fractional area | Galectin-3 (inflammation) % fractional area, After treatment ([3]; 30 mg/kg): 4.0 ± 0.4 ^a % fractional area | Lipid (steatosis) % fractional area, After treatment ([3]; 30 mg/kg): 22.7 ± 1.0 ^a % fractional area | NAS: % improving ([3]; 30 mg/kg, subjects achieving > 1 points improvement in score from baseline): 100% ^a | hepatic FXR target gene expression (BSEP, OST, CYP8b1, SHP) [4]: regulated hepatic FXR genes | ileal FXR target gene expression (SHP, FGF-15) [4]: more pronounced effects | ileal drug concentration compared to the liver [5]: approximately two-fold
